The record followed here is ChEMBL document CHEMBL5150051, “Identification and Characterization of a Novel Indoleamine 2,3-Dioxygenase 1 Protein Degrader for Glioblastoma” (J Med Chem, 2022).

Sequence of Protein cereblon/Indoleamine 2,3-dioxygenase 1 (P14902 whole entry, looked up): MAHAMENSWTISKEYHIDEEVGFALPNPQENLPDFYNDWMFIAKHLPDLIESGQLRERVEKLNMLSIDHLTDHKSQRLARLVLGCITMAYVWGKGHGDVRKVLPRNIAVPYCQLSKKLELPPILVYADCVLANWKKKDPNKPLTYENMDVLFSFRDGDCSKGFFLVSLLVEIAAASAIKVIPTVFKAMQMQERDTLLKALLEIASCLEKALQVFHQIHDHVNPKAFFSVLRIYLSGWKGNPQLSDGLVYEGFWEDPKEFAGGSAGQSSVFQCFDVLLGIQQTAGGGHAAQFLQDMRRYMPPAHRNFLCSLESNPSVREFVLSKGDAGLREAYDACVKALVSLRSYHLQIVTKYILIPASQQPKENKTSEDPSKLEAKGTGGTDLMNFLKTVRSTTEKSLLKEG
Sequence of Protein cereblon/Indoleamine 2,3-dioxygenase 1 (Q96SW2 whole entry, looked up): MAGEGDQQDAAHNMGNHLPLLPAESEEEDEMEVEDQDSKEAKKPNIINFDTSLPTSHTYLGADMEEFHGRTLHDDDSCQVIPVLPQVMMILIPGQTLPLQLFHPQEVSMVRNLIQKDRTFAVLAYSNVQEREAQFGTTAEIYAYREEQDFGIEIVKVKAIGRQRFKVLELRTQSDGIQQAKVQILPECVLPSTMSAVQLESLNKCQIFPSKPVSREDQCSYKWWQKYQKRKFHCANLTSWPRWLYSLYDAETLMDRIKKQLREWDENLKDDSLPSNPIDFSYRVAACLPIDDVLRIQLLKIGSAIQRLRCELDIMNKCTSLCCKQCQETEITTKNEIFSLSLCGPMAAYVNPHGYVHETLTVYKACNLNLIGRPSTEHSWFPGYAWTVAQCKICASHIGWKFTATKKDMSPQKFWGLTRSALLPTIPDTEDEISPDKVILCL

This assay deals with Protein cereblon/Indoleamine 2,3-dioxygenase 1 (Homo sapiens, UniProt P14902+Q96SW2). The assay is described as follows: Protac activity at IDO1/CRBN in IFNgamma-stimulated human U87 cells assessed as IDO1 degradation at 10 uM measured after 24 hrs by Western blotting analysis relative to control. Type of assay: cell-based. The method in brief:
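U87 GBM cells primed with human IFNγ 50 ng/mL for 24 h, then exposed to PROTAC at 10 μM for 24 h. Lysates run on western blot; IDO1 bands quantified by densitometry and expressed as percent of normalized IDO1 protein level.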
A general note: Immunoblotting shows a protein as a band on a membrane.
Turning to `C[C@@H](C(=O)Nc1ccc(OCCOCCOCCOCCOc2cccc3c2C(=O)N(C2CCC(=O)NC2=O)C3=O)cc1)[C@H]1CC[C@@H](c2ccnc3ccc(F)cc32)CC1` (some centres not stated), the Activity came out at 0%.
Under `C[C@@H](C(=O)Nc1ccc(OCCOCCOCCOCCOCCOCCNC(=O)COc2cccc3c2C(=O)N(C2CCC(=O)NC2=O)C3=O)cc1)[C@H]1CC[C@@H](c2ccnc3ccc(F)cc32)CC1` (some centres not stated) stands 46%; under `C[C@@H](C(=O)Nc1ccc(OC2CN(C(=O)CCOCCNc3cccc4c3C(=O)N(C3CCC(=O)NC3=O)C4=O)C2)cc1)[C@H]1CC[C@@H](c2ccnc3ccc(F)cc32)CC1` (some centres not stated), 90%.
In the case of `C[C@@H](C(=O)Nc1ccc(OC2CCN(CCCOCCNC(=O)COc3cccc4c3C(=O)N(C3CCC(=O)NC3=O)C4=O)CC2)cc1)[C@H]1CC[C@@H](c2ccnc3ccc(F)cc32)CC1` (some centres not stated), the Activity turned out to be 66%.
Under `C[C@@H](C(=O)Nc1ccc(Cl)c(OCCCOc2cccc3c2C(=O)N(C2CCC(=O)NC2=O)C3=O)c1)[C@H]1CC[C@@H](c2ccnc3ccc(F)cc32)CC1` (some centres not stated) stands 49%; under `C[C@@H](C(=O)Nc1ccc(OCCOCCOCCOCCOCCNC(=O)COc2cccc3c2C(=O)N(C2CCC(=O)NC2=O)C3=O)cc1)[C@H]1CC[C@@H](c2ccnc3ccc(F)cc32)CC1` (some centres not stated), 0%; under `C[C@@H](C(=O)Nc1ccc(OCCOCCOCCOCCNc2cccc3c2C(=O)N(C2CCC(=O)NC2=O)C3=O)cc1)[C@H]1CC[C@@H](c2ccnc3ccc(F)cc32)CC1` (some centres not stated), 0%.
Regarding `C[C@@H](C(=O)Nc1ccc(OCCOCCOCCOCCOCCOCCOc2cccc3c2C(=O)N(C2CCC(=O)NC2=O)C3=O)cc1)[C@H]1CC[C@@H](c2ccnc3ccc(F)cc32)CC1` (some centres not stated), the Activity stood at 0%.
The same measure for `C[C@@H](C(=O)Nc1ccc(Cl)c(OCCOCCOCCOCCOc2cccc3c2C(=O)N(C2CCC(=O)NC2=O)C3=O)c1)[C@H]1CC[C@@H](c2ccnc3ccc(F)cc32)CC1` (some centres not stated): 13%; for `C[C@@H](C(=O)Nc1ccc(OC2CCN(C(=O)CCOCCOCCOc3cccc4c3C(=O)N(C3CCC(=O)NC3=O)C4=O)CC2)cc1)[C@H]1CC[C@@H](c2ccnc3ccc(F)cc32)CC1` (some centres not stated): 80%; for `C[C@@H](C(=O)Nc1ccc(OC2CN(C(=O)CCOCCOc3cccc4c3C(=O)N(C3CCC(=O)NC3=O)C4=O)C2)cc1)[C@H]1CC[C@@H](c2ccnc3ccc(F)cc32)CC1` (some centres not stated): 86%.
The same measure for `C[C@@H](C(=O)Nc1ccc(Cl)c(OCCCNC(=O)COc2cccc3c2C(=O)N(C2CCC(=O)NC2=O)C3=O)c1)[C@H]1CC[C@@H](c2ccnc3ccc(F)cc32)CC1` (some centres not stated): 67%; for `C[C@@H](C(=O)Nc1ccc(Cl)c(OCCCCCCNc2cccc3c2C(=O)N(C2CCC(=O)NC2=O)C3=O)c1)[C@H]1CC[C@@H](c2ccnc3ccc(F)cc32)CC1` (some centres not stated): 0%.
Regarding `C[C@@H](C(=O)Nc1ccc(Cl)c(OCCOCCOCCOCCOCCOc2cccc3c2C(=O)N(C2CCC(=O)NC2=O)C3=O)c1)[C@H]1CC[C@@H](c2ccnc3ccc(F)cc32)CC1` (some centres not stated), the Activity worked out at 0%.
Under `C[C@@H](C(=O)Nc1ccc(Cl)c(OCCCCCCOc2cccc3c2C(=O)N(C2CCC(=O)NC2=O)C3=O)c1)[C@H]1CC[C@@H](c2ccnc3ccc(F)cc32)CC1` (some centres not stated) stands 0%; under `C[C@@H](C(=O)Nc1ccc(Cl)c(OCCOCCOCCOCCOCCOCCNc2cccc3c2C(=O)N(C2CCC(=O)NC2=O)C3=O)c1)[C@H]1CC[C@@H](c2ccnc3ccc(F)cc32)CC1` (some centres not stated), 0%.
As to `C[C@@H](C(=O)Nc1ccc(OCCCCCCCCCCNC(=O)COc2cccc3c2C(=O)N(C2CCC(=O)NC2=O)C3=O)cc1)[C@H]1CC[C@@H](c2ccnc3ccc(F)cc32)CC1` (some centres not stated), the Activity is 0%.
Under `C[C@@H](C(=O)Nc1ccc(Cl)c(OCCOCCOCCOCCNC(=O)COc2cccc3c2C(=O)N(C2CCC(=O)NC2=O)C3=O)c1)[C@H]1CC[C@@H](c2ccnc3ccc(F)cc32)CC1` (some centres not stated) stands 0%; under `C[C@@H](C(=O)Nc1ccc(OC2CCN(C(=O)CCOCCNc3cccc4c3C(=O)N(C3CCC(=O)NC3=O)C4=O)CC2)cc1)[C@H]1CC[C@@H](c2ccnc3ccc(F)cc32)CC1` (some centres not stated), 33%.
The same measure for `C[C@@H](C(=O)Nc1ccc(Cl)c(OCCOCCOCCOCCOCCNc2cccc3c2C(=O)N(C2CCC(=O)NC2=O)C3=O)c1)[C@H]1CC[C@@H](c2ccnc3ccc(F)cc32)CC1` (some centres not stated): 0%; for `C[C@@H](C(=O)Nc1ccc(Cl)c(OCCOCCOCCOCCOCCOCCNC(=O)COc2cccc3c2C(=O)N(C2CCC(=O)NC2=O)C3=O)c1)[C@H]1CC[C@@H](c2ccnc3ccc(F)cc32)CC1` (some centres not stated): 0%; for `C[C@@H](C(=O)Nc1ccc(OC2CN(C(=O)CCOCCOCCOc3cccc4c3C(=O)N(C3CCC(=O)NC3=O)C4=O)C2)cc1)[C@H]1CC[C@@H](c2ccnc3ccc(F)cc32)CC1` (some centres not stated): 74%.
The same measure for `C[C@@H](C(=O)Nc1ccc(OC2CN(C(=O)CCOCCOCCNC(=O)COc3cccc4c3C(=O)N(C3CCC(=O)NC3=O)C4=O)C2)cc1)[C@H]1CC[C@@H](c2ccnc3ccc(F)cc32)CC1` (some centres not stated): 9%; for `C[C@@H](C(=O)Nc1ccc(OCCOCCNc2cccc3c2C(=O)N(C2CCC(=O)NC2=O)C3=O)cc1)[C@H]1CC[C@@H](c2ccnc3ccc(F)cc32)CC1` (some centres not stated): 23%; for `C[C@@H](C(=O)Nc1ccc(OCCOCCOCCOCCNC(=O)COc2cccc3c2C(=O)N(C2CCC(=O)NC2=O)C3=O)cc1)[C@H]1CC[C@@H](c2ccnc3ccc(F)cc32)CC1` (some centres not stated): 0%.
Regarding `C[C@@H](C(=O)Nc1ccc(Cl)c(OCCOCCOCCOCCOCCOCCOc2cccc3c2C(=O)N(C2CCC(=O)NC2=O)C3=O)c1)[C@H]1CC[C@@H](c2ccnc3ccc(F)cc32)CC1` (some centres not stated), the Activity was found to be 0%.
The same measure for `C[C@@H](C(=O)Nc1ccc(Cl)c(OCCOCCNc2cccc3c2C(=O)N(C2CCC(=O)NC2=O)C3=O)c1)[C@H]1CC[C@@H](c2ccnc3ccc(F)cc32)CC1` (some centres not stated): 66%; for `C[C@@H](C(=O)Nc1ccc(OCCCCOc2cccc3c2C(=O)N(C2CCC(=O)NC2=O)C3=O)cc1)[C@H]1CC[C@@H](c2ccnc3ccc(F)cc32)CC1` (some centres not stated): 0%.
Under `C[C@@H](C(=O)Nc1ccc(Cl)c(OCCOCCOCCNc2cccc3c2C(=O)N(C2CCC(=O)NC2=O)C3=O)c1)[C@H]1CC[C@@H](c2ccnc3ccc(F)cc32)CC1` (some centres not stated) stands 71%; under `C[C@@H](C(=O)Nc1ccc(Cl)c(OCCCCCCCCCNc2cccc3c2C(=O)N(C2CCC(=O)NC2=O)C3=O)c1)[C@H]1CC[C@@H](c2ccnc3ccc(F)cc32)CC1` (some centres not stated), 0%.
As to `C[C@@H](C(=O)Nc1ccc(OC2CN(CCCOCCOCCNC(=O)COc3cccc4c3C(=O)N(C3CCC(=O)NC3=O)C4=O)C2)cc1)[C@H]1CC[C@@H](c2ccnc3ccc(F)cc32)CC1` (some centres not stated), the Activity was found to be 0%.
The same measure for `C[C@@H](C(=O)Nc1ccc(OC2CCN(CCCOCCOCCNC(=O)COc3cccc4c3C(=O)N(C3CCC(=O)NC3=O)C4=O)CC2)cc1)[C@H]1CC[C@@H](c2ccnc3ccc(F)cc32)CC1` (some centres not stated): 33%; for `C[C@@H](C(=O)Nc1ccc(OCCOCCOCCOc2cccc3c2C(=O)N(C2CCC(=O)NC2=O)C3=O)cc1)[C@H]1CC[C@@H](c2ccnc3ccc(F)cc32)CC1` (some centres not stated): 94%.
For the molecule `C[C@@H](C(=O)Nc1ccc(Cl)c(OCCCCCCCCCOc2cccc3c2C(=O)N(C2CCC(=O)NC2=O)C3=O)c1)[C@H]1CC[C@@H](c2ccnc3ccc(F)cc32)CC1` (some centres not stated), the Activity worked out at 16%.
The same measure for `C[C@@H](C(=O)Nc1ccc(OCCOCCOc2cccc3c2C(=O)N(C2CCC(=O)NC2=O)C3=O)cc1)[C@H]1CC[C@@H](c2ccnc3ccc(F)cc32)CC1` (some centres not stated): 18%; for `C[C@@H](C(=O)Nc1ccc(Cl)c(OCCOCCOCCOCCNc2cccc3c2C(=O)N(C2CCC(=O)NC2=O)C3=O)c1)[C@H]1CC[C@@H](c2ccnc3ccc(F)cc32)CC1` (some centres not stated): 0%.
As to `C[C@@H](C(=O)Nc1ccc(OCCCCNc2cccc3c2C(=O)N(C2CCC(=O)NC2=O)C3=O)cc1)[C@H]1CC[C@@H](c2ccnc3ccc(F)cc32)CC1` (some centres not stated), the Activity came out at 0%.
Under `C[C@@H](C(=O)Nc1ccc(OC2CCN(C(=O)CCOCCOc3cccc4c3C(=O)N(C3CCC(=O)NC3=O)C4=O)CC2)cc1)[C@H]1CC[C@@H](c2ccnc3ccc(F)cc32)CC1` (some centres not stated) stands 45%; under `C[C@@H](C(=O)Nc1ccc(Cl)c(OCCOCCOCCOCCOCCNC(=O)COc2cccc3c2C(=O)N(C2CCC(=O)NC2=O)C3=O)c1)[C@H]1CC[C@@H](c2ccnc3ccc(F)cc32)CC1` (some centres not stated), 0%.
The same measure for `C[C@@H](C(=O)Nc1ccc(OC2CCN(C(=O)CCOCCOCCNC(=O)COc3cccc4c3C(=O)N(C3CCC(=O)NC3=O)C4=O)CC2)cc1)[C@H]1CC[C@@H](c2ccnc3ccc(F)cc32)CC1` (some centres not stated): 81%; for `C[C@@H](C(=O)Nc1ccc(Cl)c(OCCCCCCNC(=O)COc2cccc3c2C(=O)N(C2CCC(=O)NC2=O)C3=O)c1)[C@H]1CC[C@@H](c2ccnc3ccc(F)cc32)CC1` (some centres not stated): 0%; for `C[C@@H](C(=O)Nc1ccc(Cl)c(OCCOCCOCCNC(=O)COc2cccc3c2C(=O)N(C2CCC(=O)NC2=O)C3=O)c1)[C@H]1CC[C@@H](c2ccnc3ccc(F)cc32)CC1` (some centres not stated): 40%.
The same measure for `C[C@@H](C(=O)Nc1ccc(Cl)c(OCCOCCNC(=O)COc2cccc3c2C(=O)N(C2CCC(=O)NC2=O)C3=O)c1)[C@H]1CC[C@@H](c2ccnc3ccc(F)cc32)CC1` (some centres not stated): 8%; for `C[C@@H](C(=O)Nc1ccc(OCCCCCCCNC(=O)COc2cccc3c2C(=O)N(C2CCC(=O)NC2=O)C3=O)cc1)[C@H]1CC[C@@H](c2ccnc3ccc(F)cc32)CC1` (some centres not stated): 0%.
On to `C[C@@H](C(=O)Nc1ccc(OCCOCCOCCNc2cccc3c2C(=O)N(C2CCC(=O)NC2=O)C3=O)cc1)[C@H]1CC[C@@H](c2ccnc3ccc(F)cc32)CC1` (some centres not stated), for which the Activity amounted to 77%.
On to `C[C@@H](C(=O)Nc1ccc(OCCOCCNC(=O)COc2cccc3c2C(=O)N(C2CCC(=O)NC2=O)C3=O)cc1)[C@H]1CC[C@@H](c2ccnc3ccc(F)cc32)CC1` (some centres not stated), for which the Activity stood at 48%.
Under `C[C@@H](C(=O)Nc1ccc(OC2CCN(C(=O)CCOCCNC(=O)COc3cccc4c3C(=O)N(C3CCC(=O)NC3=O)C4=O)CC2)cc1)[C@H]1CC[C@@H](c2ccnc3ccc(F)cc32)CC1` (some centres not stated) stands 38%.
